The results in this text go back to ChEMBL document CHEMBL1123816, “Synthesis and antidepressant properties of novel 2-substituted 4,5-dihydro-1H-imidazole derivatives” (J Med Chem, 1987).

The nature of assay [1]: selectivity ratio (Alpha-1[3H]-prazosin/Alpha2[3H]-clonidine).
The target of assay [2] is T1, Adrenergic receptor alpha-2 (Rattus norvegicus, UniProt P22086+P19328+P22909).
T1 sequence (P22086 whole entry): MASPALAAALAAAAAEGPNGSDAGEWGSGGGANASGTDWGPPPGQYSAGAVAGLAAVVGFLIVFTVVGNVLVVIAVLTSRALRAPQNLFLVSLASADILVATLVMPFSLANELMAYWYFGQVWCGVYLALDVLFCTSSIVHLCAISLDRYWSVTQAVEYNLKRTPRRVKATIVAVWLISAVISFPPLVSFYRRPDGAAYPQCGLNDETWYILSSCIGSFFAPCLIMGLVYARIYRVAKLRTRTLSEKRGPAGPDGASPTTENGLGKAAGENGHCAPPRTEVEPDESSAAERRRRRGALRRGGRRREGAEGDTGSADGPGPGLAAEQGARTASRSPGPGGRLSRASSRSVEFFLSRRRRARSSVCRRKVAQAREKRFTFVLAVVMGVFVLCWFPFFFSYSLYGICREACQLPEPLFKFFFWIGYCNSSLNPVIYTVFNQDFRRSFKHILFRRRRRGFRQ
T1 sequence (P19328 whole entry): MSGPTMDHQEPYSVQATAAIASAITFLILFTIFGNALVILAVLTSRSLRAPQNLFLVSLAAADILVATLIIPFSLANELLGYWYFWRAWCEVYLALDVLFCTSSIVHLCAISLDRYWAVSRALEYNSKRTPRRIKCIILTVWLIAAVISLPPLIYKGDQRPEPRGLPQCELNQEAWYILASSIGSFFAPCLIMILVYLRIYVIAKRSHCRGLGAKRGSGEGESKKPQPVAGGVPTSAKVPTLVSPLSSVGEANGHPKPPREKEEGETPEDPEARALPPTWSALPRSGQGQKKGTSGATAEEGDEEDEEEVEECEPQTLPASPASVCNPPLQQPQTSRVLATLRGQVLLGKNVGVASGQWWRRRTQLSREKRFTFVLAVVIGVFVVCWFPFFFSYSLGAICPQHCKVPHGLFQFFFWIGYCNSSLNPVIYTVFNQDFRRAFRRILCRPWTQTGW
T1 sequence (P22909 whole entry): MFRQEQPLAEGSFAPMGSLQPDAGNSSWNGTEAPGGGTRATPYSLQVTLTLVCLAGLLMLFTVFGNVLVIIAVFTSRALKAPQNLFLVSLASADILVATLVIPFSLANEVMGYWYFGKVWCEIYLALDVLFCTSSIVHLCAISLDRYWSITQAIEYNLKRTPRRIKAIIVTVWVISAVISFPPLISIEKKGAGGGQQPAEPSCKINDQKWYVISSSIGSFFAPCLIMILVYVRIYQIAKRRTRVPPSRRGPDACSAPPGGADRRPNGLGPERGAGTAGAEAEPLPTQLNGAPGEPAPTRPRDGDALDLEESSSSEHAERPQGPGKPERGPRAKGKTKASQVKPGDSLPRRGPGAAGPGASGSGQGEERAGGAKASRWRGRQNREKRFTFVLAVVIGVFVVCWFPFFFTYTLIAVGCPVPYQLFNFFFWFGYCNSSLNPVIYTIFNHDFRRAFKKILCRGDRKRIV
Put plainly: (§1) Ability to displace [3H]clonidine from alpha-2 adrenergic receptor in rat brain homogenates in vitro. Type of assay: tissue-based. Put shortly: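 Rat cerebral cortex homogenized in 50 mM Tris pH 7.7, washed twice by centrifugation at 48000g, resuspended in 50 volumes. Membranes incubated with 0.4 nM [3H]clonidine plus varied test concentrations, 30 min at 25 °C. Nonspecific binding defined with 1 μM unlabeled clonidine. GF/B filtration, scintillation counting. Run in triplicate; logit plot IC50 converted to apparent Ki (Cheng–Prusoff).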

The target in assay [3] is T1, Adrenergic receptor alpha-2. As to the kind of experiment: In vitro antagonistic activity against alpha-2 adrenergic receptor in isolated electrically stimulated rat vas deferens (clonidine-induced decrease in twitch height). The class given is functional, tissue-based.
The subject of the next assay is Rattus norvegicus. Put plainly: Minimum effective dose required for inhibition of serotonin uptake was determined by PCA method in rat by peroral administration. The conditions noted are these: po, read-out: MED. Type of assay: functional. An outline of the steps: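 Fasted male Sprague–Dawley rats (160–200 g) given test compound orally in water (10 mL/kg) 15 min before p-chloroamphetamine 3 mg/kg ip. Forebrain taken 3 h later, extracted in acidified butanol then heptane/0.1 N HCl. Serotonin in aqueous phase measured fluorometrically after o-phthalaldehyde condensation (excitation 360 nm). Minimum effective dose reported.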

In assay [4] the target is T1, Adrenergic receptor alpha-2. Described as §1. The class given is tissue-based. The source holds these as a separate data set.

Broadly, the Ki is a dissociation constant, usually derived from enzyme kinetics or from competition with a known ligand. Low values mean a stronger hold on the target, high ones a looser hold on the target. As a reminder, the pA2 is a measure of antagonist potency on a negative log scale. A higher pA2 goes with higher antagonist potency. On to `CC1=C(CC2=NCCN2)CCc2ccccc21.Cl`, for which the Selectivity ratio in assay [1] amounted to 12.3. For the same compound, the Ki in assay [2] and in assay [4] was 12 nM throughout. Besides, the pA2 in assay [3] is given as 7.19. Also, in the assay with Rattus norvegicus, the minimal effective dose was determined as 30 mg/kg.

As for `C1=C(CC2=NCCN2)CCc2ccccc21.Cl` [NAPAMEZOLE HYDROCHLORIDE], the Ratio in assay [1] is 3.4. For the same compound, the Ki in assay [2] and in assay [4] was 23 nM throughout. The compound further gave a pA2 in assay [3] of 7.76. The minimal effective dose in the assay with Rattus norvegicus amounted to 30 mg/kg.
